Results from ChEMBL document CHEMBL1145082 (J Med Chem, 2003).

Columns and labels:
[1] = molecular target: Glycogen synthase kinase-3 beta (Homo sapiens) (UniProt P49841); assay: Inhibition of Glycogen synthase kinase-3beta (GSK3-beta) at 1 uM; conditions: Oryctolagus cuniculus
[2] = Inhibition of Casein Kinase I; parameters: species or system Rattus norvegicus
How it was run: (§1)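 Reaction started with 30–150 ng kinase, run 1 h at 30 °C. Peptides captured on streptavidin plates and counted. IC50 from 6–10 concentrations; ≥3 experiments in duplicate; ± SEM.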

CaM kinase II = CaM kinase II (Homo sapiens, UniProt Q13557+Q13555+Q13554+Q9UQM7); assay: Inhibition of Calcium/calmodulin-dependent protein kinase II; format: protein assay, Rattus norvegicus
[3] = molecular target: Cyclin-dependent kinase 1 (Homo sapiens, UniProt P06493); assay: Inhibition of Cyclin-dependent kinase 1; how it was run: as §1
[4] = molecular target: Cyclin-dependent kinase 2 (Homo sapiens, UniProt P24941); assay: Inhibition of Cyclin-dependent kinase 2 (CDK2); how it was run: as §1
[5] = molecular target: Protein kinase C gamma type (Homo sapiens, UniProt P05129); assay: Inhibition of Protein kinase C gamma (PKC-gamma)
How it was run: (§2)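 Recombinant human PKCα, PKCγ or PKCβII (5–10 mU) phosphorylating histone H1 (0.1 mg/mL) with 33P-ATP, total ATP 10 µM. Buffer 50 mM Hepes pH 7.4 with Triton X-100, CaCl2, Mg acetate, phosphatidylserine and diacylglycerol. Run 40 min at room temperature, stopped with phosphoric acid, then P30 filter counting. IC50 from 6–10 concentrations; ≥3 experiments in duplicate; ± SEM.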

[6] = molecular target: Protein kinase C alpha type (Homo sapiens, UniProt P17252); assay: Inhibition of Protein kinase C alpha
How it was run: as §2, with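 “counting.” for “counting. IC50 from 6–10 concentrations; ≥3 experiments in duplicate; ± SEM.”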

[7] = molecular target: Protein kinase C beta type (Homo sapiens, UniProt P05771); assay: Inhibition of Protein kinase C beta 2
How it was run: as §2, with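 “counting.” for “counting. IC50 from 6–10 concentrations; ≥3 experiments in duplicate; ± SEM.”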

[8] = Inhibitory activity against Protein kinase A was determined
[9] = molecular target: Protein kinase C theta type (Homo sapiens, UniProt Q04759); assay: Inhibition of Protein kinase C theta
How it was run: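 Recombinant human PKCθ (5–10 mU) with histone H1 (0.1 mg/mL) and 33P-ATP, total ATP 10 µM, in 8 mM MOPS pH 7.0, 0.2 mM EDTA, 10 mM Mg acetate. Run 40 min at room temperature, stopped with phosphoric acid, then P30 filter counting. IC50 from 6–10 concentrations; ≥3 experiments in duplicate; ± SEM.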

[10] = Inhibition of Vascular endothelial growth factor receptor 2; parameters: species or system Homo sapiens; how it was run: as §1

Protein kinase C theta type, sequence (Q04759 whole entry): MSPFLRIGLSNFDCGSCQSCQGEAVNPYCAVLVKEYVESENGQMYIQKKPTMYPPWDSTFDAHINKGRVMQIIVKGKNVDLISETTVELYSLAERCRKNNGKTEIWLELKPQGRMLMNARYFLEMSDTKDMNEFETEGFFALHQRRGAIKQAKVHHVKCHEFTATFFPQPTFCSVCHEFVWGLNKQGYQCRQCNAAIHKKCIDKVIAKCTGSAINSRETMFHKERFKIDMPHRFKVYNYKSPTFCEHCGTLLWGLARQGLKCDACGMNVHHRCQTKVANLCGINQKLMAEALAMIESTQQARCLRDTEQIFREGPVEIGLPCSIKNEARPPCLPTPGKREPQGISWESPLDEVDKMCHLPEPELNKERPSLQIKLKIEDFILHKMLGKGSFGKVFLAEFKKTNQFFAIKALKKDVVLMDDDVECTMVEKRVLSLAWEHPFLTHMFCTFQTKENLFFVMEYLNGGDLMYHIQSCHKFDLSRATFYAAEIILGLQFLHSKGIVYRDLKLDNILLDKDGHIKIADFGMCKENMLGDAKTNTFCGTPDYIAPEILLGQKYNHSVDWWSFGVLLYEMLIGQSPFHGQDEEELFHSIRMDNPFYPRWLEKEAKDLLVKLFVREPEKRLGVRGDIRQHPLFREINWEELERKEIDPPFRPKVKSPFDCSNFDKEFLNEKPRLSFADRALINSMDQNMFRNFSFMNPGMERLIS
Protein kinase C beta type, sequence (P05771 whole entry): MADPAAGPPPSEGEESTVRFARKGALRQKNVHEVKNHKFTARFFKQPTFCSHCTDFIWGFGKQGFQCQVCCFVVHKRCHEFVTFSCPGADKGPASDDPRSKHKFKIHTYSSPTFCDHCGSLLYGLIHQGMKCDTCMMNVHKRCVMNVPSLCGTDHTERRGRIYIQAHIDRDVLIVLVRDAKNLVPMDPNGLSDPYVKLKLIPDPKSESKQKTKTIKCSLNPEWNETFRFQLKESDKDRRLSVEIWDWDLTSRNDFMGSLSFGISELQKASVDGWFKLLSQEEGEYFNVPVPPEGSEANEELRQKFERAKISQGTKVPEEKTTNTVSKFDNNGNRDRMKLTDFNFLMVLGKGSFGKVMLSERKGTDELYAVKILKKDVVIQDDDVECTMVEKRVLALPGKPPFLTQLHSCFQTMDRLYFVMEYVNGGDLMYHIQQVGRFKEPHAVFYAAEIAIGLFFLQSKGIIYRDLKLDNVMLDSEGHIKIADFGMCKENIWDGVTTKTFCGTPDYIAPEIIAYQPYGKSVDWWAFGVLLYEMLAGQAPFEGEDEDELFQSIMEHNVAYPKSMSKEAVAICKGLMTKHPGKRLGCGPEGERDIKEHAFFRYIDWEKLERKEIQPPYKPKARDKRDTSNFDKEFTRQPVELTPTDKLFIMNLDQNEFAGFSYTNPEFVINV
Cyclin-dependent kinase 1, sequence (P06493 whole entry): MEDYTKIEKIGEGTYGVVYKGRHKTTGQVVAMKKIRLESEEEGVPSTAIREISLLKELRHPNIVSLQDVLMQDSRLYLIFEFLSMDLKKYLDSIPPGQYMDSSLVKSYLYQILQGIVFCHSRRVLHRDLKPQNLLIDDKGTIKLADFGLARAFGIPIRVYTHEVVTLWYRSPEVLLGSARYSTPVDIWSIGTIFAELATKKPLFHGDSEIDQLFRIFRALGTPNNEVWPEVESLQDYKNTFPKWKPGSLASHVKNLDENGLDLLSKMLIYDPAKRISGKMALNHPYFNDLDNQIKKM
Glycogen synthase kinase-3 beta (Homo sapiens), sequence (P49841 whole entry, looked up): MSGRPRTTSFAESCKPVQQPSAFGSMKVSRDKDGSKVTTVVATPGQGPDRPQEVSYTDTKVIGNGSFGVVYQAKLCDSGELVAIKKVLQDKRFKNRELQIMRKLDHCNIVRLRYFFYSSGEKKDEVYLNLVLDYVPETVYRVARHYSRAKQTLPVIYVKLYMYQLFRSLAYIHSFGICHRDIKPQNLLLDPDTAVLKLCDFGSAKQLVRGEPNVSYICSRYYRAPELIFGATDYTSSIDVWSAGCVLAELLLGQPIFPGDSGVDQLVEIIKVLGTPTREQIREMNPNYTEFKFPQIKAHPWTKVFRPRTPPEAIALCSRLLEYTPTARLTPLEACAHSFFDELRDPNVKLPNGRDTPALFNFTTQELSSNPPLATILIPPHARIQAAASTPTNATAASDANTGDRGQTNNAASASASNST

For `CN1C(=O)C2=C(C1=O)c1cn(c3ncccc13)CCOCCOCCn1cc2c2ccccc21`, the inhibition [1] was 51%.
`O=C1NC(=O)C2=C1c1cn(c3ccccc13)CCOCCOCCOCCn1cc2c2cccnc21` [INDOLYLYLMALEIMIDE 1] showed an IC50 [2] of over 10000 nM, an IC50 (CaM kinase II) of over 10000 nM and an IC50 [3] of 4430 nM. It also gave an IC50 [4] of 2440 nM, an IC50 [5] of 1340 nM and an IC50 [6] of 673 nM. It also gave an IC50 [7] of 46 nM, an IC50 [8] of over 10000 nM and an IC50 [9] of 835 nM. It also gave an IC50 [10] of 3560 nM.
In the case of `O=C1NC(=O)C2=C1c1cn(c3ncccc13)CCOCCOCCn1cc2c2cccnc21`, the IC50 [5] is reported as over 10000 nM.
With `O=C1NC(=O)C2=C1c1cn(c3ccccc13)CCOCCOCCn1cc2c2ccccc21` the IC50 [5] was 2730 nM.
`O=C1NC(=O)C2=C1c1cn(c3ncccc13)CCOCCOCCOCCOCCOCCn1cc2c2cccnc21` gave an IC50 [5] of over 10000 nM.
For `O=C1NC(=O)C2=C1c1cn(c3ccccc13)CCOCCOCCOCCOCCOCCn1cc2c2ccccc21`, the IC50 [5] was 5170 nM.
With `O=C1NC(=O)C2=C1c1cn(c3ccccc13)CCOCCOCCOCCOCCn1cc2c2ccccc21` the IC50 [5] was 3300 nM.
For `O=C1NC(=O)C2=C1c1cn(c3ccccc13)CCOCCOCCn1cc2c2cccnc21`, the IC50 [5] was 2670 nM.
`O=C1NC(=O)C2=C1c1cn(c3ccccc13)CCOCCOCCOCCn1cc2c2ccccc21` [INDOLYLYLMALEIMIDE 2] gave an IC50 [2] of over 10000 nM, an IC50 [3] of 1250 nM and an IC50 [4] of 992 nM. For the same compound, the IC50 [5] was 1200 nM, the IC50 [6] was 86 nM and the IC50 [7] was 6 nM. The IC50 [8] was over 10000 nM, the IC50 [9] was 65 nM and the IC50 [10] was 1450 nM.
With `CN1C(=O)C2=C(C1=O)c1cn(c3ccccc13)CCOCCOCCOCCn1cc2c2ccccc21` the inhibition [1] was 54%.
